Results as given in ChEMBL document CHEMBL1147153, “Development of ruthenium antitumor drugs that overcome multidrug resistance mechanisms” (J Med Chem, 2007).
pIC50: −log10 of the molar value. The source made the active and inactive calls. The rule behind the calls is not given here.

What was measured:
[1] = system: A549; assay: Cytotoxicity against human A549 cells by MTT assay; assay type: cell-based
Outline: (§1)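 Cells plated 24 h, then exposed 72 h to compound at 1-300 µM. Compound was diluted from a fresh DMSO stock (20 mM for A549, HT29, T47D; 10 mM for TS/A, HBL-100) into 5%-serum medium, with at most 0.5% or 1% v/v DMSO respectively. Growth media: DMEM (A549, HT29, T47D), McCoy's 5A (HBL-100). MTT (5 mg/mL in PBS, 2.5 µL/100 µL medium) was added for 2 h at 37 °C; formazan dissolved in DMSO and read at OD 570 nm.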

[2] = system: HT-29; assay: Cytotoxicity against human HT29 cells by MTT assay; assay type: cell-based; outline: as §1
[3] = system: T47D; assay: Cytotoxicity against human T47D cells by MTT assay; assay type: cell-based; outline: as §1
[4] = system: TS/A; assay: Cytotoxicity against […] TS/A cells by MTT assay; assay type: cell-based; conditions: Mus musculus; outline: as §1
[5] = Cytotoxicity against human HBL100 cells by MTT assay; assay type: cell-based; conditions: HBL-100; outline: as §1
[6] = system: A549; assay: Inhibition of P-gp in A549 cells assessed as drug concentration required to double baseline fluorescence level by calcein-AM uptake assay; assay type: cell-based; conditions: Homo sapiens
Outline: (§2)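 A549 Pgp activity: cells washed in Hanks salt solution with 10 mM HEPES, preincubated 30 min in that buffer, then 15 min with compound. Calcein-AM (1 µM final) added for a further 60 min; uptake stopped on ice, cells washed cold and lysed 15 min in 1% Triton X-100/PBS. Calcein fluorescence read at ex 485/em 530 nm; reported as F2.0 (concentration doubling baseline fluorescence) or inhibition at 80 µM relative to verapamil.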

[7] = target: P-gp (ABCB1) (Homo sapiens, UniProt P08183); assay: Inhibition of P-gp in A549 cells at 80 uM by calcein-AM uptake assay relative to verapamil; assay type: cell-based; conditions: probe calcein-AM; outline: as §2
Chain of P-gp (ABCB1) (P08183 whole entry): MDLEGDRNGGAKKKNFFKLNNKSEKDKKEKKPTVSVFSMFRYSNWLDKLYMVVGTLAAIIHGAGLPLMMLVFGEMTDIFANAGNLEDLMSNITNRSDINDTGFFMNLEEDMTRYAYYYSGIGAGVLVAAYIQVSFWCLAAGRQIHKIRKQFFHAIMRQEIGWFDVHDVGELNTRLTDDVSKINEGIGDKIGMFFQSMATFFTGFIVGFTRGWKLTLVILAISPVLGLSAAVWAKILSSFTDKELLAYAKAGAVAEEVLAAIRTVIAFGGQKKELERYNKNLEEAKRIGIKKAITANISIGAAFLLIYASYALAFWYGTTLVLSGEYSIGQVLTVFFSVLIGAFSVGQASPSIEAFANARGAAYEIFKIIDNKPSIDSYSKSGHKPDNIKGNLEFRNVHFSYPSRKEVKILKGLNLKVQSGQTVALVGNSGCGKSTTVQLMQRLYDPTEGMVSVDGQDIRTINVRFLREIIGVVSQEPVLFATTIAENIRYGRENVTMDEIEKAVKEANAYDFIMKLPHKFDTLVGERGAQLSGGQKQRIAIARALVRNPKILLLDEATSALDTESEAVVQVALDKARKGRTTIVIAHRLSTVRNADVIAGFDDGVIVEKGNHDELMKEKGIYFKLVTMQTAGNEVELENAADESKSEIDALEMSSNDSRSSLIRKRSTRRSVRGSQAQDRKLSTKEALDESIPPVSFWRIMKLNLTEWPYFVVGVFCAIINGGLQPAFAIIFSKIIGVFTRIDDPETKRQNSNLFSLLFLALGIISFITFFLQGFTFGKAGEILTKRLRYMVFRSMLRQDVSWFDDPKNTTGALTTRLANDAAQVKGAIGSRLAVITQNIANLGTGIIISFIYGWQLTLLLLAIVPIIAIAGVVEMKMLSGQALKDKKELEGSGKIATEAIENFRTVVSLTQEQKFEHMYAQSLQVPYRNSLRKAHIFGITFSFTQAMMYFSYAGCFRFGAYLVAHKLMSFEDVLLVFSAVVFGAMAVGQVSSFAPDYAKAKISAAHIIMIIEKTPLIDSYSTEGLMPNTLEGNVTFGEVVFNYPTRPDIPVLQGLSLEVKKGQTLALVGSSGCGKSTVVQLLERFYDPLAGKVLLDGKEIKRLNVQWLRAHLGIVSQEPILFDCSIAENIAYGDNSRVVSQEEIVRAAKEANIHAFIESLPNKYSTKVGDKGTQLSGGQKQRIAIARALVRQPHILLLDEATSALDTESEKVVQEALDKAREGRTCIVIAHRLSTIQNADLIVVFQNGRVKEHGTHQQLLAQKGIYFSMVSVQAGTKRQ

[8] = system: A549; assay: Drug accumulation in human A549 cells after 1 hrs; assay type: functional, cell-based
Outline: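 A549 cells grown on slides were exposed to 100 µM compound for 0.5-4 h, PBS-washed, fixed 5 min in 4% buffered paraformaldehyde, and imaged by fluorescence microscopy under 365 nm irradiation with a 1 s exposure.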

Structure (SMILES) | pIC50 [1] | pIC50 [2] | pIC50 [3] | pIC50 [4] | pIC50 [5] | Activity [6] [µM] | inhibition at 80 µM [7] [%] | Activity [8]
O=C(Cn1ccnc1)N1c2ccccc2Oc2ccccc21 [PHENOXIMID] | < 4.00 | 4.77 | 4.02 | 4.52 | 4.64 | > 100 | 24 | –
c1ccc2c(-n3ccnc3)c3ccccc3cc2c1 | 4.12 | 4.35 | 4.47 | 4.00 | 3.66 | > 100 | 18 | Active
COc1ccc(CCN(C)CCCC(C#N)(c2ccc(OC)c(OC)c2)C(C)C)cc1OC (stereo not drawn) | – | – | – | – | – | 7 | – | –
O=C(Cn1cnc2ccccc21)N1c2ccccc2Oc2ccccc21 [PHENOXBENZIMID] | 4.12 | 4.48 | 4.04 | 4.29 | < 4.00 | 23 | 65 | –
O=C(CCl)N1c2ccccc2Oc2ccccc21 | < 4.00 | 4.96 | 5.15 | 4.40 | 4.54 | – | – | –
